# CTSL1 counter: Fasciola hepatica cathepsin L1 inhibitors, primary screen, counter-screen for PFM18AAP inhibitor project, biochemical, QFRET, fluorogenic peptide substrate. recombinant F. hepatica cathepsin L1, Z-Leu-Arg-MCA fluorescence. inhibition, % at 5.96 µM. actives 0.49% (n = 300,000);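 active = inhibition above the mean of all tested compounds plus 3 SD, set per screening campaign, cut at about 17% in these data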;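 also: 0% = plate median of test compound wells and 100% = 1 µM Z-Phe-Ala-diazomethylketone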
# pCIP destab: p/CIP-EGFP fusion destabilizers, primary screen, fluorescence, F442A cells; Q05BA5; 16 h; decrease of EGFP signal, % at 10 µM; actives 0.01% (n = 290,000); AID 1984, 2009;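 active = EGFP signal decrease of at least 30% at 10 µM or well 3 SD below plate mean, unless failing retest; inactive = the rest, including hits failing retest or dose response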
# Arr AP2 block: inhibitors of beta-arrestin/AP2 binding, primary screen, biochemical, GPCR trafficking, flow cytometry. FITC-arrestin peptide / GST-AP2 beads; AP2 beta2 appendage carries R879A mutation. actives 0.31% (n = 340,000). inhibition, % at 10 µM. beta-arrestin 1 C-terminal peptide binding to AP2 beta2-adaptin appendage (human). AID 504490, 2011;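 active = inhibition above a set limit, near 3 SD of compounds lacking own fluorescence, cut at about 54% in these data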;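 also: plate controls were DMSO wells for no effect and 5 µM unlabelled arrestin peptide for full effect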
#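 System: GST-AP2 R879A glutathione beads. Medium: PBS with 0.05% Tween 20 and 0.1% BSA. Also added: FITC-arrestin peptide, 50 nM. Incubation: 12 min plus 1 h, RT. Measured by: high-throughput flow cytometry of beads, ex 488, em 535 nm. Evaluation: percent drop in bead-associated FITC signal.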
# Lipid droplet: inhibitors of hepatocyte lipid droplet formation, primary screen, imaging, high-throughput imaging, BODIPY stain | AML12 mouse hepatocytes, oleate lipid droplets | inhibition, % at 6.5 µM | actives 0.4% (n = 240,000) | AID 1656, 2009;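 active = lipid droplet intensity inhibited by at least 50%, with more than 500 cells counted; inconclusive = wells with under 300 cells, treated as cytotoxic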
#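 Material – AML12 mouse liver cells · Also added – oleate loading, 100 µM · Compound dosing – 6.5 µM single-point dosing · Times – overnight treatment with compound plus oleate · Measured by – fluorescence imaging, 20x objective, two fields per well · Read-out – percent inhibition of filter-corrected integrated lipid droplet intensity per well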
# Arr-AP2 CP1: inhibitors of arrestin peptide binding to AP2, confirmation, biochemical, cherry pick 1, flow cytometry beads | shares compounds with Arr AP2 block | GST-AP2 beads, FITC arrestin peptide binding; GST-fused beta2-adaptin appendage, R879A mutant | inhibition, % at 10 µM | actives 2% (n = 1,300);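 active = inhibition above a set limit, roughly 3 SD of non-fluorescent compound noise, cut at about 38% in these data; inactive = inhibition at or below that limit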;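 also: loss of bead fluorescence from 50 nM FITC arrestin peptide bound to appendage; 0% = negative control wells and 100% = excess unlabelled arrestin peptide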
# Target sequence (P63010 whole entry, looked up, the tested form may be a part, one chain of several): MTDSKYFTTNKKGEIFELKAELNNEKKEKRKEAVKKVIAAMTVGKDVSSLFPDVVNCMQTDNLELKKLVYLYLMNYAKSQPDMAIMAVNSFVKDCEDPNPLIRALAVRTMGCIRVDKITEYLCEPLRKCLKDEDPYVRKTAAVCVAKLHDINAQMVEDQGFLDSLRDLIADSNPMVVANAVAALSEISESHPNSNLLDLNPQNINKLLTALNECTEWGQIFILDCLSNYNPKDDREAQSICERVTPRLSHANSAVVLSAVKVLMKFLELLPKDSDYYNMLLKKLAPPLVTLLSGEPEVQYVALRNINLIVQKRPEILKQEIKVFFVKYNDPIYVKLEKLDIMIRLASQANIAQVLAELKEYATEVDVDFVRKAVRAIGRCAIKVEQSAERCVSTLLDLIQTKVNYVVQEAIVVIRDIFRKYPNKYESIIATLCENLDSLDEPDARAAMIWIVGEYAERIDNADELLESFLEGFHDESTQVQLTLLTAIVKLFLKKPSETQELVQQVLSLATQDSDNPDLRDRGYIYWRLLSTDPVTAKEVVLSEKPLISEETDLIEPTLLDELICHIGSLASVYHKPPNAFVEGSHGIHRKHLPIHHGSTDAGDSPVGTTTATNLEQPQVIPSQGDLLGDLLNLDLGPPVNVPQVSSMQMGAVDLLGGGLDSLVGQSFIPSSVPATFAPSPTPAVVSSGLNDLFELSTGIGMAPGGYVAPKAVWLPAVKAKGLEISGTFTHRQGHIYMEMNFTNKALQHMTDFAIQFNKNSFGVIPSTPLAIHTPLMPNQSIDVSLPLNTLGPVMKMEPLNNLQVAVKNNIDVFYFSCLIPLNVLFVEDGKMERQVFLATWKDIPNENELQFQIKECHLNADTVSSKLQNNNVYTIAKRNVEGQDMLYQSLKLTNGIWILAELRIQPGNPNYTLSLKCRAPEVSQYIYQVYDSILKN
# GST-FITC bead: GST-fluorescein capture on glutathione beads, confirmation, artefact control for arrestin-AP2 inhibitor project, biochemical, cherry pick 1, flow cytometry; shares compounds with Arr AP2 block; GST-fluorescein binding to GSH beads, fluorescence, counter-screen; inhibition, % at 10 µM; actives 2% (n = 1,300);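 active = inhibition above 50%, about 3 SD of the inhibition seen with non-fluorescent compounds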;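 also: fluorescein maleimide labelled GST captured on 4 micron glutathione beads; higher means more loss of bead fluorescence from quenching or blocked binding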
# The depositor's hits bear a star; ? = inconclusive; · = no result given. Rows were chosen to be rich in hits. Some 1% of all compounds tested hit in one or more screens of this group.
SMILES,CTSL1 counter,pCIP destab,Arr AP2 block,Lipid droplet,Arr-AP2 CP1,GST-FITC bead
CCOC(=O)CSc1c(-c2ccc(Cl)cc2)[nH]c2ccccc12,1,-17,·,-5,·,·
CN(C)c1oc(COc2ccc(F)cc2)nc1C#N,3,4,55*,13,0,4
COC(CN(C)C(C(=O)NC1CCCCC1)c1ccccc1)OC (stereo not drawn),-1,-15,-7,7,·,·
CCOCCCNC(=O)Cn1cnc2c(cnn2-c2ccc(F)cc2)c1=O,-3,-2,32,14,·,·
COC(=O)c1nc2ccc(N3CCOCC3)cc2c(C)c1C(=O)OC,-8,1,57*,0,-1,5
CC1CCN(C(=O)c2ccc(S(=O)(=O)N3CCOCC3)cc2)CC1,3,-1,-10,8,·,·
O=C(CC(Cc1ccccc1)C(=O)O)Nc1ccc(F)cc1 (stereo not drawn),-1,-14,-12,-18,·,·
CC(C)Cn1c(N)c(C(=O)COC(=O)c2cccc(Cl)c2)c(=O)n(C)c1=O,1,-14,6,2,·,·
CCn1ncc(Cl)c1C(=O)Nc1cc([N+](=O)[O-])ccc1OC,3,-3,106*,-5,-2,14
Cc1ccc(Cc2ccc(C(=O)NNC(N)=S)o2)cc1,-3,-16,59*,-12,-8,-2
CCC(C)[C@H](NC(=O)N1CC(=O)Nc2ccccc21)C(=O)N[C@@H](Cc1c[nH]c2ccccc12)C(=O)O (stereo partly drawn),5,-6,0,·,·,·
CCOC(=O)C1CCN(c2cc3c(cc2NC(=O)c2ccccc2)n(C)c(=O)n3C)CC1,12,-14,11,19,18,-2
O=S(=O)(c1ccccc1)N1CCN(c2nc(-c3cccs3)nc3ccccc23)CC1,1,0,·,8,·,·
CC(=O)OCCNc1cc(N2CCN(C)CC2)c2noc3c2c1C(=O)c1ccccc1-3,·,-6,19,-2,·,·
Cc1ccc2cc(CN(Cc3ccco3)C(=O)NC3CCCCC3)c(=O)[nH]c2c1C,4,8,12,-16,·,·
CC(C)(C)c1cc(NC(=O)c2c(F)cccc2Cl)n(-c2ccccc2)n1,1,-10,-6,-4,·,·
O=C(CCl)Nc1cccc(-c2cnc3ccccc3n2)c1,74*,2,38,-20,·,·
Cn1c(=O)c2[nH]c(CCCc3ccc([N+](=O)[O-])cc3)nc2n(C)c1=O,·,·,-6,·,·,·
COC(=O)c1c(NC(=O)CN2C(=O)NC3(CCc4ccccc4C3)C2=O)sc2c1CCCCC2 (stereo not drawn),-1,-7,106*,-3,7,2
Cc1ccc(C(=O)N2CCC(C(=O)c3ccc(F)cc3)CC2)cc1,·,·,58*,·,0,-5
CCOC(=O)C1=C(COC(=O)COc2ccccc2C#N)NC(=O)NC1C (stereo not drawn),-14,·,-15,·,-14,-2
COc1cc(N)c(C(=O)c2nccc3cc(OC)c(OC)cc23)cc1OC,-6,-3,39,-1,·,·
O=C(N/N=C/c1cccn1-c1ccccc1)c1ccncc1,3,4,58*,4,0,-7
COc1cccc(Cn2c(-c3nonc3N)nc3ccccc32)c1,2,-1,18,0,·,·
CC(=O)c1ccc(NC(=O)CSc2nnc(NC(=O)c3ccco3)s2)cc1,2,8,-6,5,·,·
SMILES,CTSL1 counter,pCIP destab,Arr AP2 block,Lipid droplet,Arr-AP2 CP1,GST-FITC bead
CCOc1ccc(NS(=O)(=O)c2cc(C(=O)NCC3CCCO3)ccc2Cl)cc1 (stereo not drawn),-2,·,27,·,·,·
Cc1cccc(C)c1NC(=S)Nc1ccc(F)cc1,1,-1,57*,-10,3,-4
CC(C)(C)S(=O)(=O)/C(C#N)=N/Nc1ccc(Cl)cc1,4,-17,57*,-16,-4,-2
CCOC(=O)CC1C(=O)NCCN1c1nc2c(C)cccn2c(=O)c1/C=C1\SC(=S)N(CC(C)C)C1=O (stereo not drawn),·,-642,·,-3,·,·
COc1ccc(Nc2nc(N/N=C/c3ccc(N(C)C)cc3)nc(C)c2[N+](=O)[O-])cc1,6,-4,103*,25,3,0
CC(C)Cn1c(N)c(C(=O)COC(=O)c2cccn2C)c(=O)n(C)c1=O,·,·,31,·,-7,-2
COc1ccc(CCNC(=O)CCOc2ccc(C)cc2)cc1OC,-1,-24,-4,7,·,·
NC(=O)c1sc2nc(-c3cccnc3)ccc2c1N,2,-9,2,4,·,·
O=C(CCC1CCCN(C(=O)c2ccc3c(c2)OCO3)C1)NCc1ccc(F)c(F)c1 (stereo not drawn),-1,12,3,-16,·,·
O=C(O)C12CC3CC(C1)CC(n1cnc(Cl)n1)(C3)C2,-2,-12,-4,·,·,·
CCCC(=O)N(Cc1cc(=O)[nH]c2ccccc12)c1ccccc1C,-3,-4,61*,-25,8,-1
COc1ccc(C(=O)OCC(=O)c2c(N)n(C)c(=O)n(C)c2=O)c(OC)c1OC,·,·,20,·,0,-2
Cc1[nH]c2ccccc2c1-c1nc(-c2ccc(Cl)cc2)nnc1-c1ccccc1,-6,-14,·,8,·,·
Cc1cccc(CSc2nc3ccncc3n2CC(=O)Nc2ccc(C)c(C)c2)c1,·,2,·,-2,·,·
O=C(O)c1ccc(CSc2ccccn2)cc1,5,1,-2,5,·,·
COCCNC(C(=O)Nc1ccc(C)cc1[N+](=O)[O-])c1ccccc1 (stereo not drawn),-4,6,-26,-3,·,·
O=C(Nc1ccc(Br)cc1)c1cc(-c2ccc3c(c2)OCO3)on1,-5,-7,11,7,·,·
CCN1/C(=C2\SC(=S)N(Cc3ccccc3)C2=O)Sc2ccccc21,-2,0,107*,14,9,-6
Cc1ccc(NS(=O)(=O)c2ccc(CCC(=O)O)cc2)cc1,2,-2,32,·,·,·
COc1ccc(C(=O)/C=C2/C(=O)Nc3ccccc32)c(OC)c1,-5,7,7,-3,·,·
CCCC(=O)NCCc1nc2ccccc2n1CCC,-2,-12,2,8,·,·

# Source: PubChem
